ChEMBL document CHEMBL1137004, “Discovery of novel motilin antagonists: Conversion of tetrapeptide leads to orally available peptidomimetics” (Bioorg Med Chem Lett, 2009)
Active and inactive are the calls of the source. No cut-off for these calls is given here. Where a SMILES comes first, the peptide text is derived from it.

Tests used:
[1] = Oral bioavailability in rat at 10 mg/kg; format: ADME, organism-based; conditions: in vivo
[2] = system: Canis familiaris; experiment: Suppression of MTL receptor-mediated motilin-induced gastric motility in conscious dog 5 mg/kg administered 30 mins before motilin challenge; format: functional, organism-based; design: dose 5 mg/kg; conditions: Canis lupus familiaris; Stomach
[3] = Apparent permeability across human Caco-2 cells at pH 6.8; format: ADME, cell-based; conditions: Caco-2, pH 6.8
[4] = system: Canis familiaris; experiment: Suppression of MTL receptor-mediated motilin-induced colonic motility in conscious dog 5 mg/kg administered 30 mins before motilin challenge; format: functional, organism-based; design: dose 5 mg/kg; conditions: Canis lupus familiaris
[5] = biological target: T1, Motilin receptor (Oryctolagus cuniculus, UniProt A5A4K8); experiment: Displacement of [125I]motilin from MTL receptor in rabbit duodenum homogenate
In short: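 Tissue homogenate incubated at 25 °C with 25 pM [¹²⁵I]motilin for 120 min. Stopped with ice-cold buffer, then bound and free ligand separated by centrifugation at 1500g for 5 min. Pellet washed with ice-cold buffer and counted by gamma counter. IC₅₀ is the concentration displacing 50% of ¹²⁵I-motilin binding.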

[6] = biological target: T1, Motilin receptor; experiment: Antagonist activity at MTL receptor in rabbit duodenum homogenate; format: functional, tissue-based; conditions: read-out: pA2 (converted)
[7] = Metabolic stability in rat liver S9 fraction assessed as compound remaining after 30 mins; format: ADME, subcellular; conditions: read-out: Stability
In short: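 Compound incubated with rat liver S-9 for 30 min at 37 °C. Stability is expressed as residual % of compound.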

T1 sequence (A5A4K8 whole entry): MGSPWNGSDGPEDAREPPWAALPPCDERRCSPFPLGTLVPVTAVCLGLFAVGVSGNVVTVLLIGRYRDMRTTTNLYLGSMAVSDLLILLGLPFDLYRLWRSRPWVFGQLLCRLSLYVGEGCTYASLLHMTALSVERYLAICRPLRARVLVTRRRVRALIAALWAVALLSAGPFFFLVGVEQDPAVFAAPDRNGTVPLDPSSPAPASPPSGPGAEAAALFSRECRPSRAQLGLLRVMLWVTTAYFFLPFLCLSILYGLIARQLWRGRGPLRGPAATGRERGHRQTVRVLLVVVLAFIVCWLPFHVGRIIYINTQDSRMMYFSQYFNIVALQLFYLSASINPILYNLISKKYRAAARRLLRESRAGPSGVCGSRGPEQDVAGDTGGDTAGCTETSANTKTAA

Row | Compound | bioavailability [1] [%] | Activity [2] | Papp [3] [×10⁻⁶ cm/s] | Activity [4] | IC50 [5] [nM] | Kb [6] [nM] | remaining at 0.5 h [7] [%]
1 | CC(C)[C@@H](C(=O)N[C@H](C)Cc1ccc(O)c(C(C)(C)C)c1)N(C)C(=O)[C@@H](N)Cc1ccccc1 | 65 | Active | 12.1 | Active | 1.9 | 3.98 | 100
2 | CC(C)(C)c1cc(C[C@@H]2NC(=O)[C@@H](NC(=O)[C@@H](N)Cc3ccccc3)CCCCCC(=O)CCNC2=O)ccc1O |  |  |  |  | 12 | 39.8 | 
3 | C[C@H](NC(=O)[C@@H](N)Cc1ccccc1)C(=O)N[C@@H](Cc1ccc(O)c(C(C)(C)C)c1)C(N)=O (HELM PEPTIDE1{F.A.[CC(C)(C)c1cc(C[C@H](N[*:1])C(=O)[*:2])ccc1O].[am]}$$$$V2.0) |  |  |  |  | 185 | > 1000 | 
4 | CC(C)(C)c1cc(C[C@H](NC(=O)[C@H](Cc2ccccc2)NC(=O)[C@@H](N)Cc2ccccc2)C(N)=O)ccc1O (HELM PEPTIDE1{F.F.[CC(C)(C)c1cc(C[C@H](N[*:1])C(=O)[*:2])ccc1O].[am]}$$$$V2.0) |  |  |  |  | 6 | 63.1 | 
5 | CC(C)C[C@H](NC(=O)[C@@H](N)Cc1ccccc1)C(=O)N[C@@H](Cc1ccc(O)c(C(C)(C)C)c1)C(N)=O (HELM PEPTIDE1{F.L.[CC(C)(C)c1cc(C[C@H](N[*:1])C(=O)[*:2])ccc1O].[am]}$$$$V2.0) |  |  |  |  | 27 | 50.1 | 
6 | CC(C)[C@H](NC(=O)[C@@H](N)Cc1ccccc1)C(=O)N[C@@H](Cc1ccc(O)c(C(C)(C)C)c1)C(N)=O (HELM PEPTIDE1{F.V.[CC(C)(C)c1cc(C[C@H](N[*:1])C(=O)[*:2])ccc1O].[am]}$$$$V2.0) |  |  |  |  | 46 | 126 | 
7 | CC(C)[C@H](NC(=O)[C@@H](N)Cc1ccccc1)C(=O)N(C)[C@@H](Cc1ccc(O)c(C(C)(C)C)c1)C(N)=O (HELM PEPTIDE1{F.V.[CN([C@@H](Cc1ccc(O)c(C(C)(C)C)c1)C(=O)[*:2])[*:1]].[am]}$$$$V2.0) |  |  |  |  | 24 | 63.1 | 7
8 | CC(C)(C)c1cc(C[C@H](NC(=O)[C@@H](NC(=O)[C@@H](N)Cc2ccccc2)c2ccccc2)C(N)=O)ccc1O (HELM PEPTIDE1{F.[Phg].[CC(C)(C)c1cc(C[C@H](N[*:1])C(=O)[*:2])ccc1O].[am]}$$$$V2.0) |  |  |  |  | 12 | 15.8 | 
9 | CC(C)[C@@H](C(=O)N[C@@H](Cc1ccc(O)c(C(C)(C)C)c1)C(N)=O)N(C)C(=O)[C@@H](N)Cc1ccccc1 (HELM PEPTIDE1{F.[meV].[CC(C)(C)c1cc(C[C@H](N[*:1])C(=O)[*:2])ccc1O].[am]}$$$$V2.0) | 6 |  |  |  | 1.1 | 12.6 | 69
10 | CC(C)[C@@H](C(=O)N(C)[C@@H](Cc1ccc(O)c(C(C)(C)C)c1)C(N)=O)N(C)C(=O)[C@@H](N)Cc1ccccc1 (HELM PEPTIDE1{F.[meV].[CN([C@@H](Cc1ccc(O)c(C(C)(C)C)c1)C(=O)[*:2])[*:1]].[am]}$$$$V2.0) | 30 | Active | 2.31 | Active | 4.3 | 2.51 | 80
